ChEMBL document CHEMBL1629690, “Development of hexadecyloxypropyl tenofovir (CMX157) for treatment of infection caused by wild-type and nucleoside/nucleotide-resistant HIV” (Antimicrob Agents Chemother, 2010)

Columns and labels:
Type in all cases: cell-based
[1] = Cytotoxicity against human dendritic cells after 24 hrs by XTT assay
Outline: (§1)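 Six-concentration growth-inhibition test: 10 to 0.032 μM for the prodrug and TDF, up to 100 μM for TFV, with Triton X-100 run in parallel. Cell lines were split 1:2 the day before and seeded at 5 × 10^3 to 2 × 10^4 cells/well, with adherent lines left overnight. Dendritic cells were derived with GM-CSF/IL-4 for 7 days, then LPS 10 ng/ml for 2 days. Viability was read by XTT.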

[2] = test system: PBMC; experiment: Cytotoxicity against PHA/IL-2-stimulated human PBMC after 24 hrs by XTT assay; outline: as §1
[3] = test system: HeLa; experiment: Cytotoxicity against human HeLa cells after 24 hrs by XTT assay; outline: as §1
[4] = test system: CEM-SS; experiment: Cytotoxicity against human CEM-SS cells after 24 hrs by XTT assay; outline: as §1
[5] = Cytotoxicity against human ME180 cells after 24 hrs by XTT assay; conditions: me-180, 24 h; outline: as §1
[6] = Cytotoxicity against human HuH7 cells after 24 hrs by XTT assay; conditions: huh-7, 24 h; outline: as §1
[7] = test system: HepG2; experiment: Cytotoxicity against human HepG2 cells after 24 hrs by XTT assay; conditions: hepg2, 24 h; outline: as §1

Measured: Activity

CC(C)OC(=O)OCOP(=O)(CO[C@H](C)Cn1cnc2c(N)ncnc21)OCOC(=O)OC(C)C.O=C(O)/C=C/C(=O)O [TENOFOVIR DISOPROXIL FUMARATE]
Non-toxic: [1] | [2] | [3] | [4] | [5] | [6] | [7]
